According to publication PMC10120002 (Proceedings of the National Academy of Sciences of the …, 2023):
Ends that are not written are not given here.

Target: recombinant Cdk5/p25 complex (Homo sapiens, UniProt Q00535+Q15078)
Assay: IP-linked Cdk5 kinase assay, recombinant Cdk5/p25, histone H1
Assay type: biochemical
Conditions: recombinant Cdk5/p25, overnight incubation, vs solvent control
How it was run: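 Recombinant Cdk5/p25 complex incubated overnight with test peptide or solvent control, then immunoprecipitated with anti-Cdk5 antibody overnight at 4 °C. The immunocomplex was used for a kinase reaction with histone H1 as substrate and ³²P label, resolved on 12% SDS-PAGE, dried, and exposed to film for several hours. ³²P-histone H1 band intensity was quantified, with Coomassie staining as loading check. Six replicates from two independent experiments.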

Sequence of recombinant Cdk5/p25 complex (Q00535 whole entry): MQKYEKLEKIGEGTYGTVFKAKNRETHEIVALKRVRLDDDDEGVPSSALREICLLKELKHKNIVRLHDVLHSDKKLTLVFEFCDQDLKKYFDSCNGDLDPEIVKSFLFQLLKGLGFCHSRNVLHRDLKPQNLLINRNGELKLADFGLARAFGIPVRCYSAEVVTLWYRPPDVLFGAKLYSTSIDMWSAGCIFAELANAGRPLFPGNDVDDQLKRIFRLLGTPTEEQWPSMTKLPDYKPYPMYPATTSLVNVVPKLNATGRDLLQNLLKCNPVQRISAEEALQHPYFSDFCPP
Sequence of recombinant Cdk5/p25 complex (Q15078 99-307 limits assumed): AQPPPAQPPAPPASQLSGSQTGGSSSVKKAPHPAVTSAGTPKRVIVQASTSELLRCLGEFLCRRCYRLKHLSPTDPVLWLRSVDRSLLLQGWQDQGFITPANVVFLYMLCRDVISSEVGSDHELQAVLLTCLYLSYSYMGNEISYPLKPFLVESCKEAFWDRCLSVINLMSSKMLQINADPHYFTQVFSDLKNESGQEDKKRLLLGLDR

ARAFGIPVRCYS [Cdk5i]
reduction of histone H1 phosphorylation by Cdk5/p25: ~ 22%
